From ChEMBL document CHEMBL4706544, “Discovery of 2-oxy-2-phenylacetic acid substituted naphthalene sulfonamide derivatives as potent KEAP1-NRF2 protein-protein interaction inhibitors for inflammatory conditions” (Eur J Med Chem, 2020)
One block for each compound: values may come before it. Calls of active or inactive are those of the source. The rule behind the calls is not given here.

Columns and labels:
[1] = tested on: Mus musculus; assay: Antiinflammatory activity in LPS-induced C57BL/6 mouse model assessed as reduction in IFNgamma production at 10 mg/kg, ip treated for 3 days measured 24 hrs post last dose by ELISA; type: functional, organism-based; conditions: time 4.0 day
How it was run: (§1)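 Female C57BL/6 mice (20 ± 2 g) got LPS 300 µg/kg IP, then 4 h later IP test compound (500 µL) daily for 3 days. Groups were saline control (n=3), LPS (n=8), LPS + 10 or 40 mg/kg (n=8 each) and LPS + dexamethasone 10 mg/kg IP (n=8). Sera were taken 24 h after the last dose, and IFN-γ, IL-1β, IL-6 and TNF-α were measured by ELISA kits.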

[2] = tested on: Mus musculus; assay: Antiinflammatory activity in LPS-induced C57BL/6 mouse model assessed as reduction in IL1beta production at 10 mg/kg, ip treated for 3 days measured 24 hrs post last dose by ELISA; type: functional, organism-based; conditions: time 4.0 day; how it was run: as §1
[3] = tested on: Mus musculus; assay: Antiinflammatory activity in LPS-induced C57BL/6 mouse model assessed as reduction in IL6 production at 10 mg/kg, ip treated for 3 days measured 24 hrs post last dose by ELISA; type: functional, organism-based; conditions: time 4.0 day; how it was run: as §1
[4] = tested on: Mus musculus; assay: Antiinflammatory activity in LPS-induced C57BL/6 mouse model assessed as reduction in TNFalpha production at 10 mg/kg, ip treated for 3 days measured 24 hrs post last dose by ELISA; type: functional, organism-based; conditions: time 4.0 day; how it was run: as §1
[5] = target: Keap1/Nrf2 (Homo sapiens, UniProt Q14145)
Chain of Keap1/Nrf2 (Q16236 whole entry): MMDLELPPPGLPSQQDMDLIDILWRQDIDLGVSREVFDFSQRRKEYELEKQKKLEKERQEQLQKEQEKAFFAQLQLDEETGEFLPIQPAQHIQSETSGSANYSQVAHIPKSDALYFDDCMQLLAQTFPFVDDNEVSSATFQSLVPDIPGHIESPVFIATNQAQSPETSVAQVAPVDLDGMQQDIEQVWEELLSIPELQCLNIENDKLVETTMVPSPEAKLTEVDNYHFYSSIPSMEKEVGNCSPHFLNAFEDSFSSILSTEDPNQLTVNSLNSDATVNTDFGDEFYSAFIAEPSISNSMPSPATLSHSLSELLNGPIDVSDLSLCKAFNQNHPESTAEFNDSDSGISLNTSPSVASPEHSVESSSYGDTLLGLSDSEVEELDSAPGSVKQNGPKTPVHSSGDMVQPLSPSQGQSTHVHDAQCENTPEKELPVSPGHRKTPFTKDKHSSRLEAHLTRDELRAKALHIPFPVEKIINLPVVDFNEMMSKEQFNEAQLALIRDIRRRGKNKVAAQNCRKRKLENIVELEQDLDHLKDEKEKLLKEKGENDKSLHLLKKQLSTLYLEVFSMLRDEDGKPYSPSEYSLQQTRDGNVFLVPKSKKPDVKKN
Chain of Keap1/Nrf2 (Q14145 whole entry): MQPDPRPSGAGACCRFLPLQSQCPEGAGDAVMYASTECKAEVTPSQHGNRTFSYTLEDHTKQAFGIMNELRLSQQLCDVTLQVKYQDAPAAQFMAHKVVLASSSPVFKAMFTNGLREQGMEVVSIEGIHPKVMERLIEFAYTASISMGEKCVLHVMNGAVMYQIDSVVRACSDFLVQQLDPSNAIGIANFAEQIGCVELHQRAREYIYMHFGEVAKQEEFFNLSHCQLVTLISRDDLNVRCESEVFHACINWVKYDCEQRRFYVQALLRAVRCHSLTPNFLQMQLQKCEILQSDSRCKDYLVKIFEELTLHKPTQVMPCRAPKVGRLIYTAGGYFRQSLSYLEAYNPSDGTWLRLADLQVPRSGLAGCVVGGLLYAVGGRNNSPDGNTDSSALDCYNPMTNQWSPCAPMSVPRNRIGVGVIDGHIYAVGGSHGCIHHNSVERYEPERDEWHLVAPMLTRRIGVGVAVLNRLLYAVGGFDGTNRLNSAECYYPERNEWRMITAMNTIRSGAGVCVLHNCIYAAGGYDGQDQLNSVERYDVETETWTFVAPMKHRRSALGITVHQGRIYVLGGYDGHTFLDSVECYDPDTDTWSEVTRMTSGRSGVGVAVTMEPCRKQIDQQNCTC

[6] = tested on: RAW264.7; assay: Antioxidant activity in mouse RAW264.7 cells assessed as inhibition of LPS-induced ROS generation at 10 uM measured after 12 hrs by CH2DCF-DA staining based fluorescence microscopic analysis; type: functional, cell-based
How it was run: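 RAW 264.7 cells were pretreated with LPS 1 µg/mL for 6 h, then given compound for 12 h. Cells were washed with PBS and stained with 10 µM c-H2DCF-DA for 20 min at 37 °C in the dark. ROS was imaged by live-cell fluorescence microscopy and quantified as mean fluorescence intensity. n = 3 independent observations, mean ± SEM.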

[7] = tested on: RAW264.7; assay: Antioxidant activity in LPS-induced mouse RAW264.7 cells assessed as restoration of SOD activity at 10 uM […]; type: functional, cell-based
[8] = tested on: RAW264.7; assay: Antioxidant activity in LPS-induced mouse RAW264.7 cells assessed as restoration of GSH-Px activity at 10 uM measured after 12 hrs; type: functional, cell-based
How it was run: (§2)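 RAW 264.7 cells were pretreated with LPS 1 µg/mL for 6 h, then exposed to compound (1 or 10 µM) for a further 12 h. SOD activity (WST-8 kit), GSH-Px activity, MPO activity and the GSH/GSSG ratio were measured with commercial kits per the manufacturer's protocols. Data are mean ± SEM, n = 3 independent observations, one-way ANOVA.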

[9] = tested on: RAW264.7; assay: Antioxidant activity in LPS-induced mouse RAW264.7 cells assessed as restoration of GSH to GSSG ratio at 10 uM measured after 12 hrs; type: functional, cell-based; how it was run: as §2
[10] = tested on: RAW264.7; assay: Antioxidant activity in mouse RAW264.7 cells assessed as reversal in LPS-induced increase of MPO activity measured after 12 hrs; type: functional, cell-based; how it was run: as §2
[11] = Half life in CD-1 rat liver microsomes preincubated for 5 mins followed by NADPH addition and measured after 45 mins by LC-MS/MS analysis; type: ADME, Microsome; conditions: time 50 min
How it was run: (§3)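 CD-1 male rat liver microsomes in PBS were shaken 10 min at 37 °C, then DMSO compound solution (0.1 mM) was added. Plates were preincubated 5 min at 37 °C before NADPH was added to start the reaction; the 0-min samples were quenched with acetonitrile first. Ice-cold acetonitrile stopped reactions at 5, 15, 30 and 45 min. Clozapine was the reference; supernatants were analysed by LC-MS/MS.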

[12] = Intrinsic clearance in CD-1 rat liver microsomes preincubated for 5 mins followed by NADPH addition and measured after 45 mins by LC-MS/MS analysis; type: ADME, Microsome; conditions: time 50 min; how it was run: as §3
[13] = Hepatic clearance in CD-1 rat liver microsomes preincubated for 5 mins followed by NADPH addition and measured after 45 mins by LC-MS/MS analysis; type: ADME, Microsome; how it was run: as §3
[14] = target: T1, Cytochrome P450 1A2 (Homo sapiens, UniProt P05177); assay: Inhibition of CYP1A2 in human liver microsomes preincubated for 10 mins followed by NADPH addition by LC-MS/MS analysis; type: ADME
T1 sequence (P05177 whole entry): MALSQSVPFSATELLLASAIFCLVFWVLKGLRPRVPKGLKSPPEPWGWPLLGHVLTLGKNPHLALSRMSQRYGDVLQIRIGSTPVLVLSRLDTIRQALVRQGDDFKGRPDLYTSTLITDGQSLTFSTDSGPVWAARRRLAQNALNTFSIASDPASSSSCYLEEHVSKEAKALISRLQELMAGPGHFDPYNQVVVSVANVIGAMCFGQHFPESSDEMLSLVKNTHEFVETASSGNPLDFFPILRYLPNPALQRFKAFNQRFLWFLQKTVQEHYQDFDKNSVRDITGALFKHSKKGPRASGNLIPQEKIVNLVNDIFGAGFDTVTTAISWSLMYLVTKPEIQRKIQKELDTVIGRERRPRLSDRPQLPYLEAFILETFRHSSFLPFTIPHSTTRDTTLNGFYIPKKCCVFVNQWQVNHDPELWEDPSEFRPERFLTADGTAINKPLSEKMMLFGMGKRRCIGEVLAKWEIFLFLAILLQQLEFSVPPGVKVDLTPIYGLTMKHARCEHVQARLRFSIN

[15] = target: Cytochrome P450 2C9 (Homo sapiens, UniProt P11712); assay: Inhibition of CYP2C9 in human liver microsomes preincubated for 10 mins followed by NADPH addition by LC-MS/MS analysis; type: ADME
Chain of Cytochrome P450 2C9 (P11712 whole entry): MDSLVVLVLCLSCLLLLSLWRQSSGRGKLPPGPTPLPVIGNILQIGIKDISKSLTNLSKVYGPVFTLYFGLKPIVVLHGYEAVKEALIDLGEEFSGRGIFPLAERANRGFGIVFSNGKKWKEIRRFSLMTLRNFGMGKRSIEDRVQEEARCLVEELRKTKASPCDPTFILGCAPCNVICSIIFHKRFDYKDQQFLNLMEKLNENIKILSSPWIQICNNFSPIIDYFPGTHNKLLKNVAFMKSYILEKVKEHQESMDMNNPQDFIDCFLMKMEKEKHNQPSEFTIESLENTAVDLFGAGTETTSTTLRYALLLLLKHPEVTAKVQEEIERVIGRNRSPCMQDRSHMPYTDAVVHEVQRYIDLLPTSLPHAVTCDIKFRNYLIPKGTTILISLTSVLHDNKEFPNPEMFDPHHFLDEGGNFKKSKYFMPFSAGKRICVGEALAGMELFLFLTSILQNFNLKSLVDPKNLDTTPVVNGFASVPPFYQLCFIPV

[16] = target: Cytochrome P450 2C19 (Homo sapiens, UniProt P33261); assay: Inhibition of CYP2C19 in human liver microsomes preincubated for 10 mins followed by NADPH addition by LC-MS/MS analysis; type: ADME
Chain of Cytochrome P450 2C19 (P33261 whole entry): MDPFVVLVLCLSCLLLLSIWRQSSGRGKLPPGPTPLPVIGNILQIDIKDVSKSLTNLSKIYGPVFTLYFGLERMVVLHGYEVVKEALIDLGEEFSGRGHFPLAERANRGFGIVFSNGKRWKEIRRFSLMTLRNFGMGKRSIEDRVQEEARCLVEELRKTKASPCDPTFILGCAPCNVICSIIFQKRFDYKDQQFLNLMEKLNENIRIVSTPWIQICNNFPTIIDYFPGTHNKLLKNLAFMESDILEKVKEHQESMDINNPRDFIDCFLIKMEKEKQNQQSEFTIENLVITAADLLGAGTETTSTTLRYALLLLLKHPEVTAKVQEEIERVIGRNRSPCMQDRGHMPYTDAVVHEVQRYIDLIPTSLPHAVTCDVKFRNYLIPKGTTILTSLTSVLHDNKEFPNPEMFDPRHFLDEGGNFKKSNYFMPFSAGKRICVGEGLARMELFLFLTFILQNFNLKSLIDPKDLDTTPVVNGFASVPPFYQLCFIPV

[17] = target: Cytochrome P450 2D6 (Homo sapiens, UniProt P10635); assay: Inhibition of CYP2D6 in human liver microsomes preincubated for 10 mins followed by NADPH addition by LC-MS/MS analysis; type: ADME
Chain of Cytochrome P450 2D6 (P10635 whole entry): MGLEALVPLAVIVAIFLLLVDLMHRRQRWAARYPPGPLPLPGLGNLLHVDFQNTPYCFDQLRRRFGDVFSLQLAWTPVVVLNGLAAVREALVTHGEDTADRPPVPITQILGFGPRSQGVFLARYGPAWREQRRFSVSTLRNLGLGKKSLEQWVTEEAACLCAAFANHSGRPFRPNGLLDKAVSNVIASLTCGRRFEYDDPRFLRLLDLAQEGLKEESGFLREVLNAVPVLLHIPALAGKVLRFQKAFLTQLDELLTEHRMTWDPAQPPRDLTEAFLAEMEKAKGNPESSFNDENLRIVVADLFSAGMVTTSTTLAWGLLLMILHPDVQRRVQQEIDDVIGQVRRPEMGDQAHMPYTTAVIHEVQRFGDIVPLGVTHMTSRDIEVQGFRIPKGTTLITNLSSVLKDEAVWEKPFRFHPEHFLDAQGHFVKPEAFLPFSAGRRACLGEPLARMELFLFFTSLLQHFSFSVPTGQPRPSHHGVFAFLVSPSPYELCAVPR

[18] = target: Cytochrome P450 3A4 (Homo sapiens, UniProt P08684); assay: Inhibition of CYP3A4 in human liver microsomes preincubated for 10 mins followed by NADPH addition by LC-MS/MS analysis; type: ADME
Chain of Cytochrome P450 3A4 (P08684 whole entry): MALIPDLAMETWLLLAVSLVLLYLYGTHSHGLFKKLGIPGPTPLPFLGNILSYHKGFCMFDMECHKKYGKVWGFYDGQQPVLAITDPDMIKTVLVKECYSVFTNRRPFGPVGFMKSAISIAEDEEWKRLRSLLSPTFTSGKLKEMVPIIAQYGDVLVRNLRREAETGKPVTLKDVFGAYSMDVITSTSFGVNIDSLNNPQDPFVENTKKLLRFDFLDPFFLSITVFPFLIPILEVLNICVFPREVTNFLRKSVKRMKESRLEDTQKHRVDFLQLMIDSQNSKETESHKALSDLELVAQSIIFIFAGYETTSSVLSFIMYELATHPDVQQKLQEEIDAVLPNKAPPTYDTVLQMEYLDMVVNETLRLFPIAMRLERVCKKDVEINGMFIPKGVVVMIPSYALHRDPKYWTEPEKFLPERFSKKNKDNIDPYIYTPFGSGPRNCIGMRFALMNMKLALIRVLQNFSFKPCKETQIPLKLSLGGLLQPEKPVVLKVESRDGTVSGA

[19] = AUC (0 to t) in Sprague-Dawley rat at 1 mg/kg, iv by LC-MS/MS analysis; type: ADME, organism-based; conditions: in vivo
[20] = AUC (0 to infinity) in Sprague-Dawley rat at 1 mg/kg, iv by LC-MS/MS analysis; type: ADME, organism-based; design: dose 1 mg/kg, route intravenous, time infinity; conditions: in vivo
[21] = Half life in Sprague-Dawley rat at 1 mg/kg, iv by LC-MS/MS analysis; type: ADME, organism-based; conditions: in vivo
How it was run: (§4)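 Six male SD rats (180–220 g) received 1 mg/kg IV in normal saline with cosolvent. Plasma was obtained by centrifugation at 4 °C and 2000 rpm for 10 min, stored near −80 °C, and analysed by LC-MS/MS.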

[22] = Cmax in Sprague-Dawley rat at 1 mg/kg, iv by LC-MS/MS analysis; type: ADME, organism-based; design: route intravenous, dose 1 mg/kg; conditions: in vivo; how it was run: as §4
[23] = Apparent volume of distribution during terminal phase in Sprague-Dawley rat at 1 mg/kg, iv by LC-MS/MS analysis; type: ADME, organism-based; conditions: in vivo; how it was run: as §4
[24] = tested on: Mus musculus; assay: Antiinflammatory activity in ip dosed LPS-induced C57BL/6 mouse model assessed as reduction in IFNgamma production treated for 3 days measured 24 hrs post last dose by ELISA; type: functional, organism-based; conditions: time 4.0 day; how it was run: as §1
[25] = tested on: Mus musculus; assay: Antiinflammatory activity in ip dosed LPS-induced C57BL/6 mouse model assessed as reduction in IL1beta production treated for 3 days measured 24 hrs post last dose by ELISA; type: functional, organism-based; conditions: time 4.0 day; how it was run: as §1
[26] = tested on: Mus musculus; assay: Antiinflammatory activity in ip dosed LPS-induced C57BL/6 mouse model assessed as reduction in IL6 production treated for 3 days measured 24 hrs post last dose by ELISA; type: functional, organism-based; conditions: time 4.0 day; how it was run: as §1
[27] = tested on: Mus musculus; assay: Antiinflammatory activity in ip dosed LPS-induced C57BL/6 mouse model assessed as reduction in TNFalpha production treated for 3 days measured 24 hrs post last dose by ELISA; type: functional, organism-based; conditions: time 4.0 day; how it was run: as §1

SMILES: C[C@@H]1C[C@H]2[C@@H]3CCC4=CC(=O)C=C[C@]4(C)[C@@]3(F)[C@@H](O)C[C@]2(C)[C@@]1(O)C(=O)CO
Activity [1]: Active
Activity [2]: Active
Activity [3]: Active
Activity [4]: Active

SMILES: O=C(O)CN(c1ccc(OC(C(=O)O)c2ccccc2)c2ccccc12)S(=O)(=O)c1cccc2ccccc12 (configuration not stated)
IC50 [5]: 780 nM

SMILES: Cc1ccc(S(=O)(=O)N(CC(=O)O)c2ccc(OC(C(=O)O)c3ccccc3)c3ccccc23)cc1 (configuration not stated)
IC50 [5]: 2690 nM

SMILES: NC(=O)c1ccc(S(=O)(=O)N(CC(=O)O)c2ccc(OC(C(=O)O)c3ccccc3)c3ccccc23)cc1 (configuration not stated)
IC50 [5]: 2690 nM

SMILES: O=C(O)CN(c1ccc(OC(C(=O)O)c2ccccc2)c2ccccc12)S(=O)(=O)c1ccccc1 (configuration not stated)
IC50 [5]: 17800 nM

SMILES: O=C(O)CN(c1ccc(OC(C(=O)O)c2ccccc2)c2ccccc12)S(=O)(=O)c1ccc(Br)cc1 (configuration not stated)
IC50 [5]: 2970 nM

SMILES: O=C(O)CN(c1ccc(OC(C(=O)O)c2ccccc2)c2ccccc12)S(=O)(=O)c1ccc(Cl)cc1 (configuration not stated)
IC50 [5]: 7640 nM

SMILES: O=C(O)CN(c1ccc(OC(C(=O)O)c2ccccc2)c2ccccc12)S(=O)(=O)c1ccc(OC(F)(F)F)cc1 (configuration not stated)
IC50 [5]: 5840 nM

Further lines, with some results ahead:

IC50 [5]: 190 nM
SMILES: Cc1cc(C)c(S(=O)(=O)N(CC(=O)O)c2ccc(OC(C(=O)O)c3ccc(Cl)cc3)c3ccccc23)c(C)c1 (configuration not stated)

IC50 [5]: 150 nM
SMILES: CCOc1ccc(C(Oc2ccc(N(CC(=O)O)S(=O)(=O)c3c(C)cc(C)cc3C)c3ccccc23)C(=O)O)cc1 (configuration not stated)

IC50 [5]: 500 nM
SMILES: Cc1cc(C)c(S(=O)(=O)N(CC(=O)O)c2ccc(OC(C(=O)O)c3ccc(OC(C)C)cc3)c3ccccc23)c(C)c1 (configuration not stated)

IC50 [5]: 430 nM
SMILES: Cc1cc(C)c(S(=O)(=O)N(CC(=O)O)c2ccc(OC(C(=O)O)c3ccc(Br)cc3)c3ccccc23)c(C)c1 (configuration not stated)

half-life at […] [11]: 10.5 h
CLint at […] [12]: 1.57 µL/min/mg
CLhep predicted at […] [13]: 2.69 mL/min/kg
IC50 [14]: > 10000 nM
IC50 [15]: > 10000 nM
IC50 [16]: > 10000 nM
IC50 [17]: > 10000 nM
IC50 [18]: > 10000 nM
AUC(0-t) [19]: 2550 ng·h/mL
AUC [20]: 2649 ng·h/mL
t1/2 [21]: 1.72 h
Cmax [22]: 15100 ng/mL
Vz/F [23]: 0.953 L/kg
SMILES: COc1ccc(C(Oc2ccc(N(CC(=O)O)S(=O)(=O)c3c(C)cc(C)cc3C)c3ccccc23)C(=O)O)cc1 (configuration not stated)
inhibition [6]: Dose-dependent effect
Activity [7]: Active
Activity [8]: Active
Activity [9]: Active
Activity [10]: Dose-dependent effect
Activity [24]: Dose-dependent effect
Activity [25]: Dose-dependent effect
Activity [26]: Dose-dependent effect
Activity [27]: Dose-dependent effect

IC50 [5]: 980 nM
SMILES: CC(=O)Nc1ccc(C(Oc2ccc(N(CC(=O)O)S(=O)(=O)c3c(C)cc(C)cc3C)c3ccccc23)C(=O)O)cc1 (configuration not stated)

IC50 [5]: 160 nM
SMILES: Cc1cc(C)c(S(=O)(=O)N(CC(=O)O)c2ccc(OC(C(=O)O)c3ccc(O)cc3)c3ccccc23)c(C)c1 (configuration not stated)

IC50 [5]: 170 nM
SMILES: Cc1cc(C)c(S(=O)(=O)N(CC(=O)O)c2ccc(OC(C(=O)O)c3ccc(F)cc3)c3ccccc23)c(C)c1 (configuration not stated)

IC50 [5]: 1190 nM
SMILES: Cc1cc(C)c(S(=O)(=O)N(CC(=O)O)c2ccc(OC(C(=O)O)c3ccc(C(F)(F)F)cc3)c3ccccc23)c(C)c1 (configuration not stated)

IC50 [5]: 19000 nM
SMILES: Cc1cc(C)c(S(=O)(=O)N(CC(=O)O)c2ccc(OC(C(=O)O)c3ccc(C(C)(C)C)cc3)c3ccccc23)c(C)c1 (configuration not stated)
